Experimental data as given in ChEMBL document CHEMBL3352043, “Discovery of small-molecule inhibitors selectively targeting the DNA-binding domain of the human androgen receptor” (J Med Chem, 2014).
Calls of active or inactive are those of the source. The calls are words filed in the database; no cut-off is given here.

Assays:
[1] = biological target: T1, Progesterone receptor (Homo sapiens) (UniProt P06401); test: Inhibition of progesterone receptor (unknown origin) transcriptional activity at […]
T1 sequence (whole entry): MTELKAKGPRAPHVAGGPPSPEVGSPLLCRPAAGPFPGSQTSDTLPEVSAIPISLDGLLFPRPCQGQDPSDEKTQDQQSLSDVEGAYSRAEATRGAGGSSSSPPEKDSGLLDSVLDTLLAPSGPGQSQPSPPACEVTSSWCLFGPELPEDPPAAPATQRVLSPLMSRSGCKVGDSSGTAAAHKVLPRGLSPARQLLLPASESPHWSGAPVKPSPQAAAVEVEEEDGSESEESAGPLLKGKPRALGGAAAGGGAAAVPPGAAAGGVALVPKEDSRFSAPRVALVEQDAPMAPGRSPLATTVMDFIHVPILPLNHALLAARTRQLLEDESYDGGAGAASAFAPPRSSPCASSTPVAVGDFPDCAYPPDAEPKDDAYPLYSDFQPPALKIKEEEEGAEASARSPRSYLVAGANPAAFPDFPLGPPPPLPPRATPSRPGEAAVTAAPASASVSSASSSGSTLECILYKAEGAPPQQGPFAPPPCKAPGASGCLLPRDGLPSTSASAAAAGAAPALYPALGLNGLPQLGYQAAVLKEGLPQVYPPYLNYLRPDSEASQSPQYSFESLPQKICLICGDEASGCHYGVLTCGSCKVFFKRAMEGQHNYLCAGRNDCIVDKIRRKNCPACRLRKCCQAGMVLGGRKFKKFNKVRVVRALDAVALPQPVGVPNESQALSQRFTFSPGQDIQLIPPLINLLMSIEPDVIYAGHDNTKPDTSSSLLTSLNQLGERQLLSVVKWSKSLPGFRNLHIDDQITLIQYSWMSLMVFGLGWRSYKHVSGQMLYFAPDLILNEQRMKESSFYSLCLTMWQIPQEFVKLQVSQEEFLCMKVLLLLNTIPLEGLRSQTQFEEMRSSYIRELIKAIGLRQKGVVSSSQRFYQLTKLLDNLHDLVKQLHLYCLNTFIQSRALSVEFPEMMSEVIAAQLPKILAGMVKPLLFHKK
In short: (§1)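 PC3 cells were starved 5 days in RPMI 1640 with 5% charcoal-stripped serum. They were cotransfected with GR or PR plasmid plus 50 ng ARR3tk-luciferase, and 48 h later treated with compound for 24 h. Stimulation was 1 nM dexamethasone (GR) or progesterone (PR). Luciferase luminescence was read from cell lysates.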

[2] = tested on: T2, Androgen receptor (Homo sapiens), P10275 [Q592D]; test: Inhibition of human androgen receptor Q592D mutant expressed in human PC3 cells assessed as inhibition of transcription activity after 24 hrs by luciferase reporter gene assay; type: cell-based; conditions: PC-3
T2 sequence (whole entry): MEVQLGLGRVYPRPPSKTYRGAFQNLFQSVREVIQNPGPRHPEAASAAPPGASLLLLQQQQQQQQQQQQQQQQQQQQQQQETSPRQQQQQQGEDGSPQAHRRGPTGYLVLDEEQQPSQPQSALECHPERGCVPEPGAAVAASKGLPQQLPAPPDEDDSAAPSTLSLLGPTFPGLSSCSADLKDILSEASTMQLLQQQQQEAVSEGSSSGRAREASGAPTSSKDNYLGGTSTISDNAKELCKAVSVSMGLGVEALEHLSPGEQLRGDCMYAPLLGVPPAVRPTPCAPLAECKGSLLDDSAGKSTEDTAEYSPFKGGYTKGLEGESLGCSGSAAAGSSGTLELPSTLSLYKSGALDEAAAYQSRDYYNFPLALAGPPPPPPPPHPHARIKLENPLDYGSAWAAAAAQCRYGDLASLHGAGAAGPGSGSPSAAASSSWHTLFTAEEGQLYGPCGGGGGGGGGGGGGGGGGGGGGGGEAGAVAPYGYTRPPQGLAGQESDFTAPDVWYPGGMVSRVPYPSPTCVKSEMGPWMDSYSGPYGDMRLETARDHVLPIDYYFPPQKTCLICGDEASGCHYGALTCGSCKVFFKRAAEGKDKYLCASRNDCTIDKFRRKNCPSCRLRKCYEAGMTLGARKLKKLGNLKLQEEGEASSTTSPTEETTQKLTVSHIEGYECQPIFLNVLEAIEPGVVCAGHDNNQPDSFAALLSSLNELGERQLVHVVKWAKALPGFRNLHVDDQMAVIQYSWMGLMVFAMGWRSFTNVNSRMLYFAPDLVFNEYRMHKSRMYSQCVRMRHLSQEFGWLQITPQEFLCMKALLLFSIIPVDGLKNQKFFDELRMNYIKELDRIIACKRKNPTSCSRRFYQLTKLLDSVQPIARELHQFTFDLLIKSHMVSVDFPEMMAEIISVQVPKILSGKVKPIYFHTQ
In short: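 PC3 cells were starved 5 days in RPMI 1640 with 5% charcoal-stripped serum and seeded at 5000 cells/well. After 24 h they were cotransfected with AR-V7 or hAR mutant plasmid plus 50 ng ARR3tk-luciferase. At 48 h post-transfection, compounds were added for 24 h with 0.1 nM R1881. Luminescence was read from passive-lysis-buffer lysates; mutant tests used 10 μM.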

[3] = biological target: T3, Glucocorticoid receptor (Homo sapiens) (UniProt P04150); test: Inhibition of glucocorticoid receptor (unknown origin) transcriptional activity at […]; in short: as §1
T3 sequence (whole entry): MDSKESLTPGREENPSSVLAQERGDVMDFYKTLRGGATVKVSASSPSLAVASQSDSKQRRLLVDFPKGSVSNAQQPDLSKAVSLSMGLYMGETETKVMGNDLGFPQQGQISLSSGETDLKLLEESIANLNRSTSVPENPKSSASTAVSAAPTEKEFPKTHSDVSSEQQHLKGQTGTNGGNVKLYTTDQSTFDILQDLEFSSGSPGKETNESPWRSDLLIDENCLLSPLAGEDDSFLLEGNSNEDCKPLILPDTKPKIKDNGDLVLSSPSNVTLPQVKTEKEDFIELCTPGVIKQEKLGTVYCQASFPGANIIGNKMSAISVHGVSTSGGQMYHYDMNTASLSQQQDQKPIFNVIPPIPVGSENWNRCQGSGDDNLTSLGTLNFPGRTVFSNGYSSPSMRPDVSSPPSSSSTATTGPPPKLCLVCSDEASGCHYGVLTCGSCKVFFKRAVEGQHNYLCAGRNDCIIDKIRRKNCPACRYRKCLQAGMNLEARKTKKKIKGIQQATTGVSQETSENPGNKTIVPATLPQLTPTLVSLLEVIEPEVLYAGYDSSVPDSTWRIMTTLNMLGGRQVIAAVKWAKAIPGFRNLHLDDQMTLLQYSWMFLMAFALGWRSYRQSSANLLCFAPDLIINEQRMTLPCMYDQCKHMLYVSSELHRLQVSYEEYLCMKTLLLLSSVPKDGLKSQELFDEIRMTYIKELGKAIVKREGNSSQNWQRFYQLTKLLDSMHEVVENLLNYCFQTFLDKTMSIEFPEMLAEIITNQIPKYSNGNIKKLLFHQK

[4] = Stability of the compound in RPMI plus 5% charcoal stripped serum media after 1 hr by MS analysis; type: physicochemical
[5] = Growth inhibition of AR-negative human PC3 cells after 3 days by MTS assay; type: cell-based; conditions: pc-3, 72 h

Row | Structure (SMILES) | inhibition [1] | inhibition [2] | inhibition [3] | Stability [4] | Activity [5]
1 | c1ccc(-c2csc(N3CCOCC3)n2)cc1 | inactive | inactive | inactive |  | 
2 | Brc1ncn(-c2csc(N3CCOCC3)n2)c1Br | inactive | inactive | inactive | Stable | Non-toxic
